One block for each compound: values may come before it. Calls of active or inactive are those of the source. No cut-off for these calls is given here.
Tests used:
[1] = target: Sigma non-opioid intracellular receptor 1 (Homo sapiens) (UniProt Q99720); test: Binding affinity to sigma 1 receptor at 10 uM by radioligand displacement assay
Summary of the method: (§1)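 Target specificity panel: single-concentration competitive displacement of each target's radioligand, with compound at 1 µM or 10 µM as stated per line. Run by an outside contract lab under its internal protocols; mean ± SE, n = 2.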

[2] = target: T1, Alpha-2A adrenergic receptor (Homo sapiens) (UniProt P08913); test: Binding affinity to adrenergic alpha2A receptor at 10 uM by radioligand displacement assay; summary of the method: as §1
T1 sequence (whole entry): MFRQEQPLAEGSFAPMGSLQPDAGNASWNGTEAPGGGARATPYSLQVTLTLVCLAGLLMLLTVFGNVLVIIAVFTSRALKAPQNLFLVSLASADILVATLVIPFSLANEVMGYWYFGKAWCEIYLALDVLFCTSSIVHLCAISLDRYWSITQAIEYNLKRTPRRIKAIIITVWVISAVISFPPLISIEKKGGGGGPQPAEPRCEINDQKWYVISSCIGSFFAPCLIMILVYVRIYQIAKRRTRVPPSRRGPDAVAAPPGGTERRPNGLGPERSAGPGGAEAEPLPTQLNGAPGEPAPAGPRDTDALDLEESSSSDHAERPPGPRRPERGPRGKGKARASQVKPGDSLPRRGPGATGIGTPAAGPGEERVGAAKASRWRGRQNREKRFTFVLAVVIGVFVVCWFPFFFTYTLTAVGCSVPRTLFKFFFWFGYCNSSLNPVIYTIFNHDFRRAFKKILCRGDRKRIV

[3] = target: T2, Alpha-1B adrenergic receptor (Homo sapiens) (UniProt P35368); test: Binding affinity to adrenergic Alpha-1B receptor at 10 uM by radioligand displacement assay; summary of the method: as §1
T2 sequence (whole entry): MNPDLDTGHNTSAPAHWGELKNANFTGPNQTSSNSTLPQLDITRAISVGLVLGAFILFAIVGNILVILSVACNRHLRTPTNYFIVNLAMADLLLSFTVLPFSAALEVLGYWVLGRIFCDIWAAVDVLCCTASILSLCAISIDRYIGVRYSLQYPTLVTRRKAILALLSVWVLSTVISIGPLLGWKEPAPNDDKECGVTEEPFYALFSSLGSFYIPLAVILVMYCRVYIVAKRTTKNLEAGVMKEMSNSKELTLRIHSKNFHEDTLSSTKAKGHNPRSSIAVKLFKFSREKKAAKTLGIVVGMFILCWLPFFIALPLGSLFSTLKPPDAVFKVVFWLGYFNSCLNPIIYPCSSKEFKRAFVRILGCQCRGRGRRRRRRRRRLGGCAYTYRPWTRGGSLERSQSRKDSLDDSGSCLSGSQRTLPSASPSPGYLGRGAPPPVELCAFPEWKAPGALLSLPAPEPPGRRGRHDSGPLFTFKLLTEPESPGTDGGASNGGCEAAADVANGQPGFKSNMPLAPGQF

[4] = target: D(3) dopamine receptor (Homo sapiens) (UniProt P35462); test: Binding affinity to dopamine D3 receptor at 10 uM by radioligand displacement assay; summary of the method: as §1
Chain of D(3) dopamine receptor (Homo sapiens) (P35462 whole entry): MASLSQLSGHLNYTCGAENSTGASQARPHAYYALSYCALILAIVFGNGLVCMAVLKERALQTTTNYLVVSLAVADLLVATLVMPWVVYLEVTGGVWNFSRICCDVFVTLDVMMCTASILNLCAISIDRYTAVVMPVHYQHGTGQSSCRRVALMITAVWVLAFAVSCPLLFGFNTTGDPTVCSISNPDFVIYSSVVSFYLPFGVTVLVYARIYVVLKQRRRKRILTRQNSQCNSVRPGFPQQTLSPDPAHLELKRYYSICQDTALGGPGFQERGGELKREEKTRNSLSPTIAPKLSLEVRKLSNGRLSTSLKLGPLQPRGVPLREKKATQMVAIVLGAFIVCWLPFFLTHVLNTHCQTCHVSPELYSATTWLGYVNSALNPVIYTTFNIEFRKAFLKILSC

[5] = target: T3, 5-hydroxytryptamine receptor 6 (Homo sapiens, UniProt P50406); test: Binding affinity to human recombinant 5HT6 receptor by radioligand displacement assay
T3 sequence (P50406 whole entry): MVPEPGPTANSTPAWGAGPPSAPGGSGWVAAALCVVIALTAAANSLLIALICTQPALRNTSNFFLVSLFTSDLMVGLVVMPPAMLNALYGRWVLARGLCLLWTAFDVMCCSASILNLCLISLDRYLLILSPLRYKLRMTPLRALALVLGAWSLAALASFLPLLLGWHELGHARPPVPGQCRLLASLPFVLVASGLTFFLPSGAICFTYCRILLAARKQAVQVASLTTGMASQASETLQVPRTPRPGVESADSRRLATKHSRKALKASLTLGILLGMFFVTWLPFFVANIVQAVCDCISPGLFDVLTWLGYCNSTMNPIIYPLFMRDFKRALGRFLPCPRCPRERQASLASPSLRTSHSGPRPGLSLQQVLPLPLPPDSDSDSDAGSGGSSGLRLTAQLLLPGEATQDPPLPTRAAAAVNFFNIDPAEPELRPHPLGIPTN
Summary of the method: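 Competitive displacement of the corresponding radioligand, run by an outside contract lab under its internal protocols. Data from one representative experiment in duplicate.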

[6] = target: T4, Alpha-1A adrenergic receptor (Homo sapiens) (UniProt P35348); test: Binding affinity to adrenergic alpha1A receptor at 10 uM by radioligand displacement assay; summary of the method: as §1
T4 sequence (whole entry): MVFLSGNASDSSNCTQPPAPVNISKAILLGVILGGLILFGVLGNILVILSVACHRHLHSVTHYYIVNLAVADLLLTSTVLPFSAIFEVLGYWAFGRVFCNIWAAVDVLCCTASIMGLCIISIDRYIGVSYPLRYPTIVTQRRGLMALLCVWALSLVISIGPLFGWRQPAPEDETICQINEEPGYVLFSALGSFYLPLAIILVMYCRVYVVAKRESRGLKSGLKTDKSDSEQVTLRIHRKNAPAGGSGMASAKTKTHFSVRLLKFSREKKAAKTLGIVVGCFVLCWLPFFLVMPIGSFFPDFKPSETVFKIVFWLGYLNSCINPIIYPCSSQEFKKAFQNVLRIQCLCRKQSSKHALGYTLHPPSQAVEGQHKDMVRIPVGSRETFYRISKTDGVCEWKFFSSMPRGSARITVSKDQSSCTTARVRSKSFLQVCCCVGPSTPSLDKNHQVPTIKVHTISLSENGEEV

[7] = target: Sodium-dependent dopamine transporter (Homo sapiens) (UniProt Q01959); test: Binding affinity to dopamine transporter at 10 uM by radioligand displacement assay; summary of the method: as §1
Chain of Sodium-dependent dopamine transporter (Homo sapiens) (Q01959 whole entry): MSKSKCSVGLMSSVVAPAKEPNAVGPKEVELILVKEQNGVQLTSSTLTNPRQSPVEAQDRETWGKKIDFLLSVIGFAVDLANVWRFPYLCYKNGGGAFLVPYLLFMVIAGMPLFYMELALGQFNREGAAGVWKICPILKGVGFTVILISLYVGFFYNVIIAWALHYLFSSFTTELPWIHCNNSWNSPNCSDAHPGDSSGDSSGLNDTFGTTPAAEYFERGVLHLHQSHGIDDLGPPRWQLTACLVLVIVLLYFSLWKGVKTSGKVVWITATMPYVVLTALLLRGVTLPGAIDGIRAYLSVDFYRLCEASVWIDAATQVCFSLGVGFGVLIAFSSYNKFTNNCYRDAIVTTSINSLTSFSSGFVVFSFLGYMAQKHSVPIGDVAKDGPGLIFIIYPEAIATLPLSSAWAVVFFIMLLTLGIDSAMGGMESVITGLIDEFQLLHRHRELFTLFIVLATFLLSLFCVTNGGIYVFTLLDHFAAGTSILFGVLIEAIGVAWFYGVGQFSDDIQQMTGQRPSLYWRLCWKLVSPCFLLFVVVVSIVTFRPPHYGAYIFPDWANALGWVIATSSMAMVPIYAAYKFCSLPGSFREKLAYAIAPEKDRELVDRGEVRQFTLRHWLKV

[8] = target: Sodium-dependent noradrenaline transporter (Homo sapiens) (UniProt P23975); test: Binding affinity to norepinephrine transporter at 10 uM by radioligand displacement assay; summary of the method: as §1
Chain of Sodium-dependent noradrenaline transporter (Homo sapiens) (P23975 whole entry): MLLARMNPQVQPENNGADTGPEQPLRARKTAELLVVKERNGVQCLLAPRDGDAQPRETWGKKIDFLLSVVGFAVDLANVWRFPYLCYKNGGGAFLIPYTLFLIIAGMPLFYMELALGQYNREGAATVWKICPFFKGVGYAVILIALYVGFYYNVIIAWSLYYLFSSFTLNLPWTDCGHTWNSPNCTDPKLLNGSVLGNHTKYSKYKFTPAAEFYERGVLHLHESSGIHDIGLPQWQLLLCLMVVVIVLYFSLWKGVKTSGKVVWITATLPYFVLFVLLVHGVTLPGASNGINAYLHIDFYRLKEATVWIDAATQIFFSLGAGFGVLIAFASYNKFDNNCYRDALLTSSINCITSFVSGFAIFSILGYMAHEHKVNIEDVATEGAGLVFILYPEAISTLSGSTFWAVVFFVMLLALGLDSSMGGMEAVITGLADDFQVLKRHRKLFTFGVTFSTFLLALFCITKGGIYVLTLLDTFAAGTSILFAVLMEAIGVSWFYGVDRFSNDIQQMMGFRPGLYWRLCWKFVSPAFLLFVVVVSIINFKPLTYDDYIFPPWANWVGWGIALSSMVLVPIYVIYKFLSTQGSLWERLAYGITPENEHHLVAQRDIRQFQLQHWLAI

[9] = target: T5, Alpha-1D adrenergic receptor (Homo sapiens) (UniProt P25100); test: Binding affinity to adrenergic Alpha-1D receptor at 10 uM by radioligand displacement assay; summary of the method: as §1
T5 sequence (whole entry): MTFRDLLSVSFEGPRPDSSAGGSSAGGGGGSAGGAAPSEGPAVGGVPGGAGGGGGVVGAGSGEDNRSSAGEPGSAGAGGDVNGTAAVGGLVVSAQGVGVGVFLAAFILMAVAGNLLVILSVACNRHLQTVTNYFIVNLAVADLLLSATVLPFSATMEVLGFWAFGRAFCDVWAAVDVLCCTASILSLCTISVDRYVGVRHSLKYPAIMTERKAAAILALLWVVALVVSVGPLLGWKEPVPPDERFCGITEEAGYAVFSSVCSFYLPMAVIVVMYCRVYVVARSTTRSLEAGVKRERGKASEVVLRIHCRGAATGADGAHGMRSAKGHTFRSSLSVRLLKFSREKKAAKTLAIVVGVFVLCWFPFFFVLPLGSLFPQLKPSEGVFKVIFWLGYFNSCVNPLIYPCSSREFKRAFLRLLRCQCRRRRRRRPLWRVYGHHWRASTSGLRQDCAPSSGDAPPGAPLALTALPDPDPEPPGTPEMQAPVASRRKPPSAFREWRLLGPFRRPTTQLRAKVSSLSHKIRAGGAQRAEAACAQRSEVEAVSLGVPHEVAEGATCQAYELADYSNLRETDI

[10] = target: T3, 5-hydroxytryptamine receptor 6; test: Antagonist activity at human recombinant 5HT6 receptor expressed in HEK293 cells assessed as inhibition of serotonin-induced cAMP production by LANCE assay relative to serotonin; format: functional, cell-based
Summary of the method: (§2)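 HEK-293 cells with a tetracycline-inducible (T-Rex) human 5-HT6 receptor, grown in DMEM/10% FBS with blasticidin S and zeocin and induced with tetracycline the day before. Medium was swapped for HBSS with 1 mM MgCl2, 1 mM CaCl2, IBMX and 5 mM HEPES, pH 7.4. Compounds (0.1% DMSO) were added 15 min at RT, then 10 nM serotonin for 30 min. cAMP read by LANCE; 2 independent experiments in duplicate.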

[11] = target: T3, 5-hydroxytryptamine receptor 6; test: Antagonist activity at human recombinant 5HT6 receptor expressed in HEK293 cells assessed as inhibition of serotonin-induced cAMP production by LANCE assay; format: functional, cell-based; settings: read-out: IC50; summary of the method: as §2

Chain of Sigma non-opioid intracellular receptor 1 (Homo sapiens) (Q99720 whole entry): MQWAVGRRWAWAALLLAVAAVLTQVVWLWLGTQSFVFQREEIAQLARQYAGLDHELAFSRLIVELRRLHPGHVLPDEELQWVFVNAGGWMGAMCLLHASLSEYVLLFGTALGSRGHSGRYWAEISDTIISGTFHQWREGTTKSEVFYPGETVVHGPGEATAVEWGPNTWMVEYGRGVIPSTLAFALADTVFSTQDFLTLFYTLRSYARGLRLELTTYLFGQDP

SMILES: CN1CCc2c(c3cc(S(=O)(=O)c4ccccc4)ccc3n2C)C1
Activity [1]: Active | Activity [2]: Active | Activity [3]: Active | Activity [4]: Active | Ki [5]: 0.0057 µM | Activity [6]: Active | Activity [7]: Active | Activity [8]: Active | Activity [9]: Active | Imax [10]: 100%

SMILES: Cc1ccc(S(=O)(=O)n2c3c(c4cc(S(=O)(=O)c5ccccc5)ccc42)CN(C)CC3)cc1
IC50 [11]: 28 µM | Imax [10]: 100%

SMILES: CN1CCc2c(c3cc(S(=O)(=O)c4ccccc4)ccc3n2CCc2ccccn2)C1
Imax [10]: 100%

Now from value to compound:

IC50 [11]: 26 µM | Imax [10]: 100%
SMILES: CN1CCc2[nH]c3ccc(S(=O)(=O)N(C)C)cc3c2C1

Imax [10]: 100%
SMILES: CN1CCc2[nH]c3ccc(S(=O)(=O)c4cccc(F)c4)cc3c2C1

— ChEMBL document CHEMBL1157011, “8-Sulfonyl-substituted tetrahydro-1H-pyrido[4,3-b]indoles as 5-HT6 receptor antagonists” (Eur J Med Chem, 2010)
